Results collected from several papers.
Each line is one published result; the experiments were not run side by side. ≈ marks a conversion by molar mass, not a printed value.
Organism: Pseudomonas aeruginosa

`CCCCCCCCCCCC(=O)OC[C@H]1O[C@@H](n2cc(C)c(=O)[nH]c2=O)C[C@@H]1OC(=O)c1ccc(C(C)(C)C)cc1` gave an MBC of 16 µg/mL (≈ 27.4 µM) (microbial killing, broth dilution).
`CSc1ccc(/C=C/c2cc(/C=C3\Sc4ccccc4N3CCCN3CCCC3)c3ccccc3[n+]2C)cc1.[I-]` has an MIC of 64 µg/mL (microbial growth, broth dilution; ATCCBAA2108; drug-resistant strain).
With `C[C@@H](O)[C@H]1C(=O)N2C(C(=O)O)=C(S[C@@H]3CN[C@H](C(=O)N(C)C)C3)[C@H](C)[C@H]12` the MIC90 was 0.25 µg/mL (≈ 0.652 µM) (microbial growth; PAO1).
With `COc1cccc(OC)c1C(=O)N[C@@H]1C(=O)N2[C@@H]1SC(C)(C)[C@@H]2C(=O)O` the MIC was over 64 µg/mL (microbial growth, broth dilution; ATCCBAA2108; drug-resistant strain).
For `O=C(Nc1cccc(-c2cc(C(=O)O)no2)c1)Nc1ccc(Cl)c(Cl)c1`, the MIC was over 64 µg/mL (microbial growth, broth dilution; ATCC27853).
With `O=C(O)c1cn(C2CC2)c2cc(N3CCNCC3)c(F)cc2c1=O` the inhibition zone was 33.5 mm (microbial growth; K799/61; 1000 µg/mL).
For `CCCCCCCCCCCC(=O)OC[C@H]1O[C@@H](n2cc(C)c(=O)[nH]c2=O)C[C@@H]1O`, the MBC was 16 µg/mL (≈ 37.7 µM) (microbial killing, broth dilution).
For `ONCc1cc(F)cc(F)c1`, the MIC50 was 150 µg/mL (≈ 943 µM) (microbial growth; ATCC15692; 8 h).
`CC1(C)S[C@@H]2[C@H](NC(=O)[C@H](N)c3ccccc3)C(=O)N2[C@H]1C(=O)O` has an inhibition zone of 32 mm (microbial growth, well diffusion; ATCC27853; 60000 µg/mL).
The MIC of `COC(=O)c1cc(-c2cccc(NC(=O)Nc3cccc(F)c3)c2)on1` is reported as over 64 µg/mL (microbial growth, broth dilution; ATCC27853).
